ChEMBL document CHEMBL5303300, “EUbOPEN Chemogenomics Library - Multiplex” (2023)
Several values for one entry are separate records, joined by “and”; a condition that tells them apart may be missing. Identical values can stand only once.

Experiments:
Assay type in all cases: toxicity, cell-based
U2OS = assay: Multiplex assay against U2OS; details: human, number of replicates 2
Outline: (§1)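 At seeding, live cells were stained with Hoechst33342, BioTracker Green Microtubule Cytoskeleton Dye, MitoTracker Red and Annexin V Alexa Fluor 680. After compound addition they were imaged on a CQ1 microscope at 37°C and 5% CO2, and CellPathfinder machine-learning gating sorted them into Hoechst high-intensity objects or normal cells, with normal cells further split into healthy, pyknosed or fragmented nuclei and pyknosed cells into mitotic or apoptotic. Tubulin, mitochondrial-mass and membrane-permeability phenotypes are given as per cents of cells with healthy nuclei.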

HEK-293T = assay: Multiplex assay against HEK293T; details: human, number of replicates 2; outline: as §1
Fibroblast = assay: Multiplex assay against human fibroblast; details: number of replicates 2; outline: as §1
[1] = 12 h, 1 µM, compound concentration 1 uM
[2] = 12 h, 10 µM, compound concentration 10 uM
[3] = 24 h, 1 µM, compound concentration 1 uM
[4] = 24 h, 10 µM, compound concentration 10 uM
[5] = 48 h, 1 µM, compound concentration 1 uM
[6] = 48 h, 10 µM, compound concentration 10 uM

Compound: CN(C)CCCN1c2ccccc2Sc2ccc(Cl)cc21.Cl [CHLORPROMAZINE HYDROCHLORIDE]
- Population Healthy Nuclei (%) (U2OS; [1]): 42% and 81%
- Population Hoechst High Intensity Objects (%) (U2OS; [1]): 0%
- Population Membrane Permeable-Phenotype (%) (U2OS; [1]): 0% and 1%
- Population Mitochondria Different-Phenotype (%) (U2OS; [1]): 0% and 2%
- Population Normal (%) (U2OS; [1]): 100%
- Population Pyknosed Nuclei (%) (U2OS; [1]): 7% and 15%
- Population Tubulin-Different-Phenotype (%) (U2OS; [1]): 100% and 81%
- Population Healthy Nuclei (%) (U2OS; [2]): 49% and 77%
- Population Hoechst High Intensity Objects (%) (U2OS; [2]): 0% and 1%
- Population Membrane Permeable-Phenotype (%) (U2OS; [2]): 6% and 3%
- Population Mitotic Cells (%) (U2OS; [2]): 80% and 36%
- Population Normal (%) (U2OS; [2]): 100% and 98%
- Population Pyknosed Nuclei (%) (U2OS; [2]): 8% and 17%
- Population Tubulin-Different-Phenotype (%) (U2OS; [2]): 36% and 42%
- Population Healthy Nuclei (%) (U2OS; [3]): 53% and 88%
- Population Hoechst High Intensity Objects (%) (U2OS; [3]): 0%
- Population Membrane Permeable-Phenotype (%) (U2OS; [3]): 0% and 2%
- Population Mitochondria Different-Phenotype (%) (U2OS; [3]): 0% and 1%
- Population Mitotic Cells (%) (U2OS; [3]): 0% and 24%
- Population Normal (%) (U2OS; [3]): 100%
- Population Pyknosed Nuclei (%) (U2OS; [3]): 0% and 9%
- Population Tubulin-Different-Phenotype (%) (U2OS; [3]): 87% and 85%
- Population Apoptotic (%) (U2OS; [4]): 63% and 64%
- Population Healthy Nuclei (%) (U2OS; [4]): 39% and 73%
- Population Hoechst High Intensity Objects (%) (U2OS; [4]): 0%
- Population Membrane Permeable-Phenotype (%) (U2OS; [4]): 3%
- Population Mitochondria Different-Phenotype (%) (U2OS; [4]): 12% and 19%
- Population Mitotic Cells (%) (U2OS; [4]): 36% and 35%
- Population Normal (%) (U2OS; [4]): 100% and 99%
- Population Pyknosed Nuclei (%) (U2OS; [4]): 14% and 20%
- Population Tubulin-Different-Phenotype (%) (U2OS; [4]): 32% and 51%
- Population Healthy Nuclei (%) (U2OS; [5]): 55% and 88%
- Population Hoechst High Intensity Objects (%) (U2OS; [5]): 0%
- Population Normal (%) (U2OS; [5]): 100%
- Population Pyknosed Nuclei (%) (U2OS; [5]): 3% and 7%
- Population Tubulin-Different-Phenotype (%) (U2OS; [5]): 100% and 88%
- Population Apoptotic (%) (U2OS; [6]): 92% and 74%
- Population Healthy Nuclei (%) (U2OS; [6]): 34% and 66%
- Population Hoechst High Intensity Objects (%) (U2OS; [6]): 0%
- Population Membrane Permeable-Phenotype (%) (U2OS; [6]): 7% and 4%
- Population Mitochondria Different-Phenotype (%) (U2OS; [6]): 7%
- Population Normal (%) (U2OS; [6]): 100% and 99%
- Population Pyknosed Nuclei (%) (U2OS; [6]): 16% and 24%
- Population Tubulin-Different-Phenotype (%) (U2OS; [6]): 51% and 55%
- Population Apoptotic (%) (HEK-293T; [1]): 54% and 40%
- Population Fragmented Nuclei (%) (HEK-293T; [1]): 3% and 4%
- Population Healthy Nuclei (%) (HEK-293T; [1]): 81% and 82%
- Population Hoechst High Intensity Objects (%) (HEK-293T; [1]): 13% and 8%
- Population Membrane Permeable-Phenotype (%) (HEK-293T; [1]): 1% and 2%
- Population Mitochondria Different-Phenotype (%) (HEK-293T; [1]): 25% and 15%
- Population Mitotic Cells (%) (HEK-293T; [1]): 45% and 59%
- Population Normal (%) (HEK-293T; [1]): 86% and 91%
- Population Pyknosed Nuclei (%) (HEK-293T; [1]): 14% and 12%
- Population Tubulin-Different-Phenotype (%) (HEK-293T; [1]): 53% and 48%
- Total Cell Count (HEK-293T; [1]): 443 and 595
- Population Apoptotic (%) (HEK-293T; [2]): 55%
- Population Fragmented Nuclei (%) (HEK-293T; [2]): 1% and 2%
- Population Healthy Nuclei (%) (HEK-293T; [2]): 80% and 78%
- Population Hoechst High Intensity Objects (%) (HEK-293T; [2]): 9% and 6%
- Population Membrane Permeable-Phenotype (%) (HEK-293T; [2]): 2%
- Population Mitochondria Different-Phenotype (%) (HEK-293T; [2]): 40% and 53%
- Population Mitotic Cells (%) (HEK-293T; [2]): 44%
- Population Normal (%) (HEK-293T; [2]): 90% and 93%
- Population Pyknosed Nuclei (%) (HEK-293T; [2]): 17% and 19%
- Population Tubulin-Different-Phenotype (%) (HEK-293T; [2]): 83% and 88%
- Total Cell Count (HEK-293T; [2]): 580 and 531
- Population Apoptotic (%) (HEK-293T; [3]): 57% and 47%
- Population Fragmented Nuclei (%) (HEK-293T; [3]): 7% and 5%
- Population Healthy Nuclei (%) (HEK-293T; [3]): 80% and 88%
- Population Hoechst High Intensity Objects (%) (HEK-293T; [3]): 5% and 7%
- Population Membrane Permeable-Phenotype (%) (HEK-293T; [3]): 1%
- Population Mitochondria Different-Phenotype (%) (HEK-293T; [3]): 12% and 4%
- Population Mitotic Cells (%) (HEK-293T; [3]): 42% and 52%
- Population Normal (%) (HEK-293T; [3]): 94% and 92%
- Population Pyknosed Nuclei (%) (HEK-293T; [3]): 11% and 6%
- Population Tubulin-Different-Phenotype (%) (HEK-293T; [3]): 36% and 29%
- Total Cell Count (HEK-293T; [3]): 621 and 951
- Population Apoptotic (%) (HEK-293T; [4]): 67% and 63%
- Population Fragmented Nuclei (%) (HEK-293T; [4]): 4%
- Population Healthy Nuclei (%) (HEK-293T; [4]): 81% and 82%
- Population Hoechst High Intensity Objects (%) (HEK-293T; [4]): 6% and 9%
- Population Membrane Permeable-Phenotype (%) (HEK-293T; [4]): 1%
- Population Mitochondria Different-Phenotype (%) (HEK-293T; [4]): 46% and 48%
- Population Mitotic Cells (%) (HEK-293T; [4]): 32% and 36%
- Population Normal (%) (HEK-293T; [4]): 93% and 90%
- Population Pyknosed Nuclei (%) (HEK-293T; [4]): 14% and 13%
- Population Tubulin-Different-Phenotype (%) (HEK-293T; [4]): 86% and 82%
- Total Cell Count (HEK-293T; [4]): 619 and 581
- Population Apoptotic (%) (HEK-293T; [5]): 31% and 16%
- Population Fragmented Nuclei (%) (HEK-293T; [5]): 9% and 8%
- Population Healthy Nuclei (%) (HEK-293T; [5]): 85% and 87%
- Population Hoechst High Intensity Objects (%) (HEK-293T; [5]): 8% and 10%
- Population Membrane Permeable-Phenotype (%) (HEK-293T; [5]): 5% and 3%
- Population Mitochondria Different-Phenotype (%) (HEK-293T; [5]): 1% and 0%
- Population Mitotic Cells (%) (HEK-293T; [5]): 68% and 83%
- Population Normal (%) (HEK-293T; [5]): 91% and 89%
- Population Pyknosed Nuclei (%) (HEK-293T; [5]): 5% and 3%
- Population Tubulin-Different-Phenotype (%) (HEK-293T; [5]): 14% and 11%
- Total Cell Count (HEK-293T; [5]): 1435 and 2116
- Population Apoptotic (%) (HEK-293T; [6]): 44% and 58%
- Population Fragmented Nuclei (%) (HEK-293T; [6]): 5% and 6%
- Population Healthy Nuclei (%) (HEK-293T; [6]): 86% and 85%
- Population Hoechst High Intensity Objects (%) (HEK-293T; [6]): 9% and 10%
- Population Membrane Permeable-Phenotype (%) (HEK-293T; [6]): 4% and 6%
- Population Mitochondria Different-Phenotype (%) (HEK-293T; [6]): 8% and 12%
- Population Mitotic Cells (%) (HEK-293T; [6]): 55% and 41%
- Population Normal (%) (HEK-293T; [6]): 90% and 89%
- Population Pyknosed Nuclei (%) (HEK-293T; [6]): 8%
- Population Tubulin-Different-Phenotype (%) (HEK-293T; [6]): 64% and 60%
- Total Cell Count (HEK-293T; [6]): 952 and 839
- Population Apoptotic (%) (Fibroblast; [1]): 40% and 38%
- Population Fragmented Nuclei (%) (Fibroblast; [1]): 16% and 14%
- Population Healthy Nuclei (%) (Fibroblast; [1]): 51% and 64%
- Population Hoechst High Intensity Objects (%) (Fibroblast; [1]): 0%
- Population Membrane Permeable-Phenotype (%) (Fibroblast; [1]): 7% and 5%
- Population Mitochondria Different-Phenotype (%) (Fibroblast; [1]): 1% and 2%
- Population Mitotic Cells (%) (Fibroblast; [1]): 59% and 61%
- Population Normal (%) (Fibroblast; [1]): 100%
- Population Pyknosed Nuclei (%) (Fibroblast; [1]): 32% and 21%
- Population Tubulin-Different-Phenotype (%) (Fibroblast; [1]): 14% and 13%
- Total Cell Count (Fibroblast; [1]): 190 and 200
- Population Apoptotic (%) (Fibroblast; [2]): 52% and 41%
- Population Fragmented Nuclei (%) (Fibroblast; [2]): 15% and 22%
- Population Healthy Nuclei (%) (Fibroblast; [2]): 65% and 62%
- Population Hoechst High Intensity Objects (%) (Fibroblast; [2]): 0%
- Population Membrane Permeable-Phenotype (%) (Fibroblast; [2]): 5% and 1%
- Population Mitochondria Different-Phenotype (%) (Fibroblast; [2]): 5% and 9%
- Population Mitotic Cells (%) (Fibroblast; [2]): 47% and 58%
- Population Normal (%) (Fibroblast; [2]): 99% and 100%
- Population Pyknosed Nuclei (%) (Fibroblast; [2]): 19% and 14%
- Population Tubulin-Different-Phenotype (%) (Fibroblast; [2]): 45% and 36%
- Total Cell Count (Fibroblast; [2]): 187 and 323
- Population Apoptotic (%) (Fibroblast; [3]): 64% and 46%
- Population Fragmented Nuclei (%) (Fibroblast; [3]): 15% and 17%
- Population Healthy Nuclei (%) (Fibroblast; [3]): 58% and 66%
- Population Hoechst High Intensity Objects (%) (Fibroblast; [3]): 0%
- Population Membrane Permeable-Phenotype (%) (Fibroblast; [3]): 13% and 6%
- Population Mitochondria Different-Phenotype (%) (Fibroblast; [3]): 1% and 3%
- Population Mitotic Cells (%) (Fibroblast; [3]): 35% and 53%
- Population Normal (%) (Fibroblast; [3]): 100%
- Population Pyknosed Nuclei (%) (Fibroblast; [3]): 25% and 16%
- Population Tubulin-Different-Phenotype (%) (Fibroblast; [3]): 23% and 12%
- Total Cell Count (Fibroblast; [3]): 206 and 196
- Population Apoptotic (%) (Fibroblast; [4]): 80% and 58%
- Population Fragmented Nuclei (%) (Fibroblast; [4]): 15% and 24%
- Population Healthy Nuclei (%) (Fibroblast; [4]): 72% and 65%
- Population Hoechst High Intensity Objects (%) (Fibroblast; [4]): 1%
- Population Membrane Permeable-Phenotype (%) (Fibroblast; [4]): 2% and 1%
- Population Mitochondria Different-Phenotype (%) (Fibroblast; [4]): 16% and 15%
- Population Mitotic Cells (%) (Fibroblast; [4]): 19% and 41%
- Population Normal (%) (Fibroblast; [4]): 98%
- Population Pyknosed Nuclei (%) (Fibroblast; [4]): 11% and 10%
- Population Tubulin-Different-Phenotype (%) (Fibroblast; [4]): 49% and 42%
- Total Cell Count (Fibroblast; [4]): 187 and 299
- Population Apoptotic (%) (Fibroblast; [5]): 82% and 60%
- Population Fragmented Nuclei (%) (Fibroblast; [5]): 19% and 15%
- Population Healthy Nuclei (%) (Fibroblast; [5]): 60% and 71%
- Population Hoechst High Intensity Objects (%) (Fibroblast; [5]): 0%
- Population Membrane Permeable-Phenotype (%) (Fibroblast; [5]): 7% and 4%
- Population Mitochondria Different-Phenotype (%) (Fibroblast; [5]): 4% and 1%
- Population Mitotic Cells (%) (Fibroblast; [5]): 17% and 39%
- Population Normal (%) (Fibroblast; [5]): 99%
- Population Pyknosed Nuclei (%) (Fibroblast; [5]): 20% and 12%
- Total Cell Count (Fibroblast; [5]): 195 and 226
- Population Apoptotic (%) (Fibroblast; [6]): 73% and 90%
- Population Fragmented Nuclei (%) (Fibroblast; [6]): 23% and 32%
- Population Healthy Nuclei (%) (Fibroblast; [6]): 67% and 57%
- Population Hoechst High Intensity Objects (%) (Fibroblast; [6]): 1% and 0%
- Population Membrane Permeable-Phenotype (%) (Fibroblast; [6]): 2%
- Population Mitochondria Different-Phenotype (%) (Fibroblast; [6]): 5% and 7%
- Population Mitotic Cells (%) (Fibroblast; [6]): 26% and 9%
- Population Normal (%) (Fibroblast; [6]): 99%
- Population Pyknosed Nuclei (%) (Fibroblast; [6]): 9%
- Population Tubulin-Different-Phenotype (%) (Fibroblast; [6]): 33% and 34%
- Total Cell Count (Fibroblast; [6]): 201 and 323
